Activity calls are given as the source filed them. No cut-off for these calls is given here.
Assays:
Bel-7402 = experiment: Cytotoxicity against human Bel7402 cells by MTT assay; assay type: functional, cell-based
In short: (§1)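 MTT assay on five human tumour lines: HT-29 colon carcinoma, HCT-8 ileocecal adenocarcinoma, Bel-7402 hepatoma, A549 non-small cell lung carcinoma and MCF-7 breast carcinoma.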

HCT-8 = experiment: Cytotoxicity against human HCT8 cells by MTT assay; assay type: functional, cell-based; in short: as §1
HT-29 [1] = experiment: Decrease in topoisomerase 1 expression in human HT-29 cells at 20 uM after 24 hrs relative to control; assay type: functional, cell-based
In short: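 TOPO I protein level in HT-29 cells was probed after 24 h incubation by the common protocols with a commercial TOPO I antibody. Levels were compared with a control group.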

HT-29 [2] = experiment: Cytotoxicity against human HT-29 cells by MTT assay; assay type: functional, cell-based; in short: as §1
MCF7 = experiment: Cytotoxicity against human MCF7 cells by MTT assay; assay type: functional, cell-based; in short: as §1
[3] = biological target: T1, DNA topoisomerase 1 (Homo sapiens) (UniProt P11387); experiment: Inhibition of topoisomerase 1 assessed as conversion of supercoiled DNA to open circular DNA at 100 uM
T1 sequence (whole entry): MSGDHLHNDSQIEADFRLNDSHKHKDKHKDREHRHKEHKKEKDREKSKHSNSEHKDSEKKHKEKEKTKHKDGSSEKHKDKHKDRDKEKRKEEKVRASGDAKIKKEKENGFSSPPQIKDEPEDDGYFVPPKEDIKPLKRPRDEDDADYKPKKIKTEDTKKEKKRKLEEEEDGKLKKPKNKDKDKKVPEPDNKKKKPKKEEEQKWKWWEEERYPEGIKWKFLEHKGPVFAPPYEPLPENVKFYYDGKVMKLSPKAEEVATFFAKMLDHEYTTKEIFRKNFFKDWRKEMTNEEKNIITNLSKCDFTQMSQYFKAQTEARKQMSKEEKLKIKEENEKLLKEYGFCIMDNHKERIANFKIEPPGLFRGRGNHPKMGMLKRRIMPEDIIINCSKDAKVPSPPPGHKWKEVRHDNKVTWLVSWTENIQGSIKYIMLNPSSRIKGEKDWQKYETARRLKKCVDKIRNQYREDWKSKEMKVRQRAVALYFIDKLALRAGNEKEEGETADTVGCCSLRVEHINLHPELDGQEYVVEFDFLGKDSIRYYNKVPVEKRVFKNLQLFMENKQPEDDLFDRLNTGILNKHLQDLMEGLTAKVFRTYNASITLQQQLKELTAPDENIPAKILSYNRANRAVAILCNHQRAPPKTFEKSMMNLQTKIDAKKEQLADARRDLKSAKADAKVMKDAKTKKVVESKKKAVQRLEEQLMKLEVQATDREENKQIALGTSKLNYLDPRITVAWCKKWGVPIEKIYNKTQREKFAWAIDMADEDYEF
In short: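 A commercial TOPO I drug screening kit was used with a supercoiled plasmid DNA substrate. Activity was read as conversion of supercoiled DNA (Form I) to open circular DNA, with camptothecin as reference inhibitor.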

A549 = experiment: Cytotoxicity against human A549 cells by MTT assay; assay type: functional, cell-based; in short: as §1
HT-29 [4] = experiment: Cell cycle arrest in human HT-29 cells assessed as accumulation of Sub-G1 phase at 20 uM after 24 hrs by flow cytometry relative to control; assay type: functional
In short: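 HT-29 cells were exposed for 24 h. Apoptosis was scored by flow cytometry as the percentage of cells in the Sub-G1 phase, compared against an untreated control group.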

Compound	IC50 (Bel-7402)	IC50 (HCT-8)	Activity (HT-29 [1])	IC50 (HT-29 [2])	IC50 (MCF7)	Activity [3]	IC50 (A549)	Activity (HT-29 [4])
CCN1CCN(C(=O)C(CC(C)C)NC(=O)Cn2c3ccccc3c3c4c(c5c6ccccc6[nH]c5c32)C(=O)N(C)C4=O)CC1 (configuration not stated)	> 10 µM	> 10 µM	Active	3.48 µM	2.44 µM	Active	7.94 µM	8.86%
COC(=O)C(C)NC(=O)Cn1c2ccccc2c2c3c(c4c5ccccc5[nH]c4c21)C(=O)N(C)C3=O (configuration not stated)	> 10 µM	> 10 µM		> 10 µM	> 10 µM		> 10 µM	
CC(NC(=O)Cn1c2ccccc2c2c3c(c4c5ccccc5[nH]c4c21)C(=O)N(C)C3=O)C(=O)N1CCOCC1 (configuration not stated)	> 10 µM	> 10 µM		> 10 µM	> 10 µM		> 10 µM	
COC(=O)C(NC(=O)Cn1c2ccccc2c2c3c(c4c5ccccc5[nH]c4c21)C(=O)N(C)C3=O)C(C)C (configuration not stated)	> 10 µM	> 10 µM		> 10 µM	> 10 µM		> 10 µM	
COC(=O)C(CC(C)C)NC(=O)Cn1c2ccccc2c2c3c(c4c5ccccc5[nH]c4c21)C(=O)N(C)C3=O (configuration not stated)	> 10 µM	> 10 µM		> 10 µM	> 10 µM		> 10 µM	
CCN1CCN(C(=O)C(Cc2ccccc2)NC(=O)Cn2c3ccccc3c3c4c(c5c6ccccc6[nH]c5c32)C(=O)N(C)C4=O)CC1 (configuration not stated)	1.91 µM	1.09 µM	Active	2.88 µM	1.91 µM	Active	1.86 µM	10.3%
COC(=O)C(Cc1ccccc1)NC(=O)Cn1c2ccccc2c2c3c(c4c5ccccc5[nH]c4c21)C(=O)N(C)C3=O (configuration not stated)	> 10 µM	> 10 µM		> 10 µM	> 10 µM		> 10 µM	
COC(=O)CNC(=O)Cn1c2ccccc2c2c3c(c4c5ccccc5[nH]c4c21)C(=O)N(C)C3=O	> 10 µM	> 10 µM		2.88 µM	2.23 µM		2.13 µM	
CN1C(=O)c2c(c3c4ccccc4n(CC(=O)NC(Cc4ccccc4)C(=O)O)c3c3[nH]c4ccccc4c23)C1=O (configuration not stated)	> 10 µM	> 10 µM		> 10 µM	> 10 µM		> 10 µM	
CC(C)C(NC(=O)Cn1c2ccccc2c2c3c(c4c5ccccc5[nH]c4c21)C(=O)N(C)C3=O)C(=O)N1CCOCC1 (configuration not stated)	> 10 µM	> 10 µM	Active	2.66 µM	> 10 µM	Active	5.11 µM	2.49%
CC(NC(=O)Cn1c2ccccc2c2c3c(c4c5ccccc5[nH]c4c21)C(=O)N(C)C3=O)C(=O)O (configuration not stated)	> 10 µM	> 10 µM		> 10 µM	> 10 µM		> 10 µM	
CC(C)CC(NC(=O)Cn1c2ccccc2c2c3c(c4c5ccccc5[nH]c4c21)C(=O)N(C)C3=O)C(=O)N1CCN(C)CC1 (configuration not stated)	2.23 µM	> 10 µM	Active	1.26 µM	1.94 µM	Active	1.84 µM	14.33%
CN1C(=O)c2c(c3c4ccccc4n([C@@H]4O[C@H](CO)[C@@H](O)[C@H](O)[C@H]4O)c3c3[nH]c4ccccc4c23)C1=O	6.68 µM	> 10 µM		7.44 µM	> 10 µM		> 10 µM	
CC(C)C(NC(=O)Cn1c2ccccc2c2c3c(c4c5ccccc5[nH]c4c21)C(=O)N(C)C3=O)C(=O)O (configuration not stated)	> 10 µM	> 10 µM		> 10 µM	> 10 µM		> 10 µM	
CN1C(=O)c2c(c3c4ccccc4n(CC(=O)NCC(=O)O)c3c3[nH]c4ccccc4c23)C1=O	> 10 µM	> 10 µM		> 10 µM	> 10 µM		> 10 µM	
CC(C)CC(NC(=O)Cn1c2ccccc2c2c3c(c4c5ccccc5[nH]c4c21)C(=O)N(C)C3=O)C(=O)O (configuration not stated)	> 10 µM	> 10 µM		> 10 µM	> 10 µM		> 10 µM	

— ChEMBL document CHEMBL1154523, “Design and synthesis of N-methylmaleimide indolocarbazole bearing modified 2-acetamino acid moieties as Topoisomerase I inhibitors” (Bioorg Med Chem Lett, 2009)
